Test results as given in ChEMBL document CHEMBL1149311, “Synthesis and antitumor activity of methyltriazene prodrugs simultaneously releasing DNA-methylating agents and the antiresistance drug O(6)-benzylguanine” (J Med Chem, 2004).
pIC50: −log10 of the molar value.

Experiments:
OVCAR-4 = assay: Antitumor activity against human OVCAR4 cells; type: functional
Summary of the method: (§1)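 Tested in the NCI in vitro disease-oriented human tumor cell screen. The endpoints are IC50 (molar concentration giving 50% growth inhibition), TGI (total growth inhibition) and LC50 (50% net cell death). The maximal concentration tested was 100 μM. Subpanel values are means of several individual cell lines.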

EKVX = assay: Antitumor activity against human EKVX cells; type: functional; summary of the method: as §1
HOP-62 = assay: Antitumor activity against human HOP62 cells; type: functional; summary of the method: as §1
KM12 = assay: Antitumor activity against human KM12 cells; type: functional; summary of the method: as §1
786-0 = assay: Antitumor activity against human 786-0 cells; type: functional; summary of the method: as §1
SK-MEL-5 = assay: Antitumor activity against human SK-MEL-5 cells; type: functional; summary of the method: as §1
MCF7 = assay: Antitumor activity against human MCF7 cells; type: functional; summary of the method: as §1
NCI-H23 = assay: Antitumor activity against human NCI-H23 cells; type: functional; summary of the method: as §1
carcinoma cell line = assay: Antitumor activity against human NCI ovarian carcinoma cell line panel; type: functional, cell-based; summary of the method: as §1
[1] = system: Non-small cell lung cancer cell line; assay: Antitumor activity against human NCI non-small cell lung cancer cell line panel; type: functional, cell-based; summary of the method: as §1
SNB-19 = assay: Antitumor activity against human SNB19 cells; type: functional; summary of the method: as §1
BT-549 = assay: Antitumor activity against human BT549 cells; type: functional; summary of the method: as §1
OVCAR-3 = assay: Antitumor activity against human OVCAR-3 cells; type: functional; summary of the method: as §1
SW-620 = assay: Antitumor activity against human SW620 cells; type: functional
Summary of the method: (§2)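 NCI in vitro disease-oriented tumour cell line screen. Read-outs are IC50 (molar concentration giving 50% growth inhibition), TGI (molar concentration giving total inhibition of net growth) and LC50 (molar concentration giving 50% net cell death). The maximal concentration tested was 100 μM.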

HOP-92 = assay: Antitumor activity against human HOP92 cells; type: functional; summary of the method: as §1
NCI [2] = assay: Antitumor activity against human NCI colon cancer cell line panel; type: functional, cell-based; summary of the method: as §1
UACC-257 = assay: Antitumor activity against human UACC257 cells; type: functional; summary of the method: as §2
SK-MEL-28 = assay: Antitumor activity against human SK-MEL-28 cells; type: functional; summary of the method: as §1
NCI-H460 = assay: Antitumor activity against human NCI-H460 cells; type: functional; summary of the method: as §1
UO-31 = assay: Antitumor activity against human UO31 cells; type: functional; summary of the method: as §2
TK-10 = assay: Antitumor activity against human TK10 cells; type: functional; summary of the method: as §2
PC-3 = assay: Antitumor activity against human PC3 cells; type: functional; summary of the method: as §1
SK-MEL-2 = assay: Antitumor activity against human SK-MEL-2 cells; type: functional; summary of the method: as §1
HL-60 = assay: Antitumor activity against human HL60 cells; type: functional; summary of the method: as §1
NCI-H322M = assay: Antitumor activity against human NCI-H322M cells; type: functional; summary of the method: as §1
IGROV-1 = assay: Antitumor activity against human IGROV1 cells; type: functional; summary of the method: as §1
NCI [3] = assay: Antitumor activity against human NCI leukemia cell line panel; type: functional, cell-based; summary of the method: as §1
T47D = assay: Antitumor activity against human T47D cells; type: functional; summary of the method: as §2
SF-295 = assay: Antitumor activity against human SF295 cells; type: functional; summary of the method: as §1
HCT-116 = assay: Antitumor activity against human HCT116 cells; type: functional; summary of the method: as §1
[4] = Half life of hydrolysis in deuterated phosphate buffer at pD 7.8; conditions: deuterated phosphate buffer, pH 7.8
NCI [5] = assay: Antitumor activity against human NCI renal cancer cell line panel; type: functional, cell-based; summary of the method: as §1
K562 = assay: Antitumor activity against human K562 cells; type: functional; summary of the method: as §1
DU-145 = assay: Antitumor activity against human DU145 cells; type: functional; summary of the method: as §1
SF-539 = assay: Antitumor activity against human SF539 cells; type: functional; summary of the method: as §1
U-251 = assay: Antitumor activity against human U251 cells; type: functional; summary of the method: as §2
M14 = assay: Antitumor activity against human M14 cells; type: functional; summary of the method: as §1
SNB-75 = assay: Antitumor activity against human SNB75 cells; type: functional; summary of the method: as §2
[6] = Antitumor activity against human LOX IMV1 cells; type: functional, cell-based; summary of the method: as §1
OVCAR-5 = assay: Antitumor activity against human OVCAR5 cells; type: functional; summary of the method: as §1
OVCAR-8 = assay: Antitumor activity against human OVCAR8 cells; type: functional; summary of the method: as §1
[7] = read-out: Log LC50 (the source's name) (converted)
[8] = read-out: LC50 (the source's name)

CN(/N=N/c1nc(OCc2ccccc2)c2nc[nH]c2n1)C(=O)Oc1ccc([N+](=O)[O-])cc1 showed a GI50 (OVCAR-4) of 22.9 µM, a CC50 (OVCAR-4; [7]) greater than 50.1 µM and a TGI (OVCAR-4; read-out: Log TGI (converted)) greater than 50.1 µM. The GI50 (EKVX) was 11.5 µM, the CC50 (EKVX; [7]) was greater than 50.1 µM and the TGI (EKVX; read-out: Log TGI (converted)) was 36.3 µM. The GI50 (HOP-62) was 28.8 µM, the LC50 (HOP-62) was greater than 50.1 µM and the TGI (HOP-62; read-out: Log TGI (converted)) was greater than 50.1 µM. For the same molecule, the GI50 (KM12) was 8.51 µM, the CC50 (KM12; [7]) was 41.7 µM and the TGI (KM12; read-out: Log TGI (converted)) was 18.6 µM. For the same molecule, the GI50 (786-0) was 8.71 µM, the LC50 (concentration giving 50% net cell death) (786-0) was greater than 50.1 µM and the TGI (786-0; read-out: Log TGI (converted)) was 23.4 µM. It also gave a GI50 (SK-MEL-5) of 6.92 µM, a CC50 (SK-MEL-5; [7]) of 38.9 µM and a TGI (SK-MEL-5; read-out: Log TGI (converted)) of 16.2 µM. It also gave a GI50 (MCF7) of 12.3 µM, a CC50 (MCF7; [7]) greater than 50.1 µM and a TGI (MCF7; read-out: Log TGI (converted)) greater than 50.1 µM. It also gave a GI50 (NCI-H23) of 8.51 µM, an LC50 (50% net cell kill) (NCI-H23) of 32.4 µM and a TGI (NCI-H23; read-out: Log TGI (converted)) of 16.2 µM. It also gave a pIC50 (carcinoma cell line) of 4.92, a TGI (carcinoma cell line) of 34 µM and a CC50 (carcinoma cell line; [8]) of 50 µM. It also gave a pIC50 [1] of 4.96, a TGI [1] of 29 µM and a CC50 [1, 8] of 47 µM. The GI50 (SNB-19) was 9.55 µM, the LC50 (SNB-19) was greater than 50.1 µM and the TGI (SNB-19; read-out: Log TGI (converted)) was 28.2 µM. The GI50 (BT-549) was 7.41 µM, the CC50 (BT-549; [7]) was greater than 50.1 µM and the TGI (BT-549; read-out: Log TGI (converted)) was 20.4 µM. The GI50 (OVCAR-3) was 9.55 µM, the LC50 (OVCAR-3) was greater than 50.1 µM and the TGI (OVCAR-3; read-out: Log TGI (converted)) was 24.5 µM. It also gave a GI50 (SW-620) of 9.12 µM, a CC50 (SW-620; [7]) greater than 50.1 µM and a TGI (SW-620; read-out: Log TGI (converted)) of 26.3 µM. The GI50 (HOP-92) was 7.24 µM, the CC50 (HOP-92; [7]) was greater than 50.1 µM and the TGI (HOP-92; read-out: Log TGI (converted)) was 26.3 µM. For the same molecule, the pIC50 (NCI [2]) was 5.05, the TGI (NCI [2]) was 21 µM and the CC50 (NCI [2]; [8]) was 43 µM. It also gave a GI50 (UACC-257) of 38.9 µM, a CC50 (UACC-257; [7]) greater than 50.1 µM and a TGI (UACC-257; read-out: Log TGI (converted)) greater than 50.1 µM. For the same molecule, the GI50 (SK-MEL-28) was 12.3 µM, the CC50 (SK-MEL-28; [7]) was greater than 50.1 µM and the TGI (SK-MEL-28; read-out: Log TGI (converted)) was greater than 50.1 µM. For the same molecule, the GI50 (NCI-H460) was 6.76 µM, the CC50 (NCI-H460; [7]) was greater than 50.1 µM and the TGI (NCI-H460; read-out: Log TGI (converted)) was 31.6 µM. It also gave a GI50 (UO-31) of 6.61 µM, a CC50 (UO-31; [7]) of 29.5 µM and a TGI (UO-31; read-out: Log TGI (converted)) of 13.8 µM. The GI50 (TK-10) was 12 µM, the CC50 (TK-10; [7]) was greater than 50.1 µM and the TGI (TK-10; read-out: Log TGI (converted)) was 33.9 µM. It also gave a GI50 (PC-3) of 10.7 µM, a CC50 (PC-3; [7]) greater than 50.1 µM and a TGI (PC-3; read-out: Log TGI (converted)) of 26.9 µM. For the same molecule, the GI50 (SK-MEL-2) was 12 µM, the CC50 (SK-MEL-2; [7]) was greater than 50.1 µM and the TGI (SK-MEL-2; read-out: Log TGI (converted)) was 28.2 µM. It also gave a GI50 (HL-60) of 12 µM, a CC50 (HL-60; [7]) greater than 50.1 µM and a TGI (HL-60; read-out: Log TGI (converted)) greater than 50.1 µM. It also gave a GI50 (NCI-H322M) of 9.33 µM, a CC50 (NCI-H322M; [7]) of 45.7 µM and a TGI (NCI-H322M; read-out: Log TGI (converted)) of 20.9 µM. It also gave a GI50 (IGROV-1) of 12.3 µM, a CC50 (IGROV-1; [7]) greater than 50.1 µM and a TGI (IGROV-1; read-out: Log TGI (converted)) of 30.9 µM. It also gave a pIC50 (NCI [3]) of 4.85, a TGI (NCI [3]) of 50 µM and a CC50 (NCI [3]; [8]) of 50 µM. For the same molecule, the GI50 (T47D) was 14.1 µM, the CC50 (T47D; [7]) was greater than 50.1 µM and the TGI (T47D; read-out: Log TGI (converted)) was 32.4 µM. It also gave a GI50 (SF-295) of 11.2 µM, a CC50 (SF-295; [7]) greater than 50.1 µM and a TGI (SF-295; read-out: Log TGI (converted)) of 33.9 µM. It also gave a GI50 (HCT-116) of 8.71 µM, a CC50 (HCT-116; [7]) of 29.5 µM and a TGI (HCT-116; read-out: Log TGI (converted)) of 15.8 µM. It also gave a half-life [4] of 23 min, a pIC50 (NCI [5]) of 5.05 and a TGI (NCI [5]) of 25 µM. It also gave a CC50 (NCI [5]; [8]) of 44 µM, a GI50 (K562) of 12 µM and a CC50 (K562; [7]) greater than 50.1 µM. The TGI (K562; read-out: Log TGI (converted)) was greater than 50.1 µM, the GI50 (DU-145) was 9.12 µM and the CC50 (DU-145; [7]) was 42.7 µM. For the same molecule, the TGI (DU-145; read-out: Log TGI (converted)) was 19.5 µM, the GI50 (SF-539) was 9.77 µM and the CC50 (SF-539; [7]) was greater than 50.1 µM. It also gave a TGI (SF-539; read-out: Log TGI (converted)) of 28.8 µM, a GI50 (U-251) of 7.59 µM and a CC50 (U-251; [7]) of 31.6 µM. For the same molecule, the TGI (U-251; read-out: Log TGI (converted)) was 15.1 µM, the GI50 (M14) was 8.91 µM and the CC50 (M14; [7]) was 38 µM. The TGI (M14; read-out: Log TGI (converted)) was 18.2 µM, the CC50 (SNB-75; [7]) was greater than 50.1 µM and the TGI (SNB-75; read-out: Log TGI (converted)) was greater than 50.1 µM. The GI50 [6] was 1.15 µM, the pIC50 [6] was 5.96 and the CC50 [6, 8] was 27 µM. It also gave a CC50 [6, 7] of 26.9 µM, a TGI ([6]; read-out: Log TGI (converted)) of 10.7 µM and a TGI ([6]; read-out: TGI) of 11 µM. For the same molecule, the GI50 (OVCAR-5) was 11.5 µM, the CC50 (OVCAR-5; [7]) was greater than 50.1 µM and the TGI (OVCAR-5; read-out: Log TGI (converted)) was greater than 50.1 µM. For the same molecule, the GI50 (OVCAR-8) was 9.77 µM, the LC50 (concentration giving 50% net cell death) (OVCAR-8) was greater than 50.1 µM and the TGI (OVCAR-8; read-out: Log TGI (converted)) was 26.3 µM.
